Measured values taken from publication PMC6800822 (Bioconjugate chemistry, 2019).
Square brackets hold non-standard residues; d marks the D form. Peptide text beside a SMILES is read from it. * marks the point of attachment. Acetyl(thymin-1-yl) = Cc1cn(CC(=O)*)c(=O)[nH]c1=O; NBD = O=[N+]([O-])c1ccc(*)c2nonc12

How the values were obtained:
[1] = format: cell-based
[2] = system: T98G cells; assay: Cellular uptake and distribution by fluorescence imaging; format: cell-based
Procedure, shortened: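 T98G cells incubated with the test peptide at 100 or 200 μM and imaged by confocal fluorescence microscopy after 2 h. Counterstains used: Hoechst 33342 for nuclei, fibrillarin immunofluorescence for nucleoli, and ER Tracker. Localisation to lysosomes was also assessed.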

[3] = CD spectra, secondary structure inferred by DichroWeb; format: physicochemical; conditions: 200 μM
[4] = system: phospho-Ser139-H2AX (γH2AX); assay: Immunofluorescence of γH2AX; format: cell-based; conditions: T98G cells, 200 μM, 2 h
[5] = system: RNA extracted from T98G cells; assay: Interaction with total RNA extracted from T98G cells in PBS buffer
[6] = system: HeLa; assay: Nucleolus targeting in HeLa cells; format: cell-based
[7] = system: MES-SA/Dx5; assay: Nucleolus targeting in MES-SA/Dx5 cells; format: cell-based
[8] = system: Saos-2; assay: Nucleolus targeting in Saos-2 cells; format: cell-based
[9] = system: T98G cells; conditions: 50 uM; cited from earlier work

Question: For `Cc1cn(CC(=O)N[C@H](Cc2ccccc2)C(=O)N[C@H](Cc2ccccc2)C(=O)N[C@H](CCCCN)C(=O)N[C@H](CCCCN)C(=O)N[C@H](Cc2ccccc2)C(=O)N[C@H](CCCCN)C(=O)N[C@H](CC(C)C)C(=O)N[C@H](CCCCN)C(=O)N[C@H](CC(C)C)C(=O)N[C@H](CCCCNc2ccc([N+](=O)[O-])c3nonc23)C(=O)O)c(=O)[nH]c1=O` [D-1] ({Acetyl(thymin-1-yl)}-[dF][dF][dK][dK][dF][dK][dL][dK][dL][dK](NBD)-OH; N-terminus and C-terminus assumed), which IC50 [1] is on record?
Answer: 86.2 µM

Question: What about the Cell entry ([2]; 100 μM, fluorescence imaging) of the same compound?
Answer: hardly enters the cells

Question: What about the Cellular distribution ([2]; 200 μM, 2 h, fluorescence imaging) of the same compound?
Answer: bright fluorescent puncta in cell nucleus

Question: And the Lysosomal localisation ([2]; 200 μM, fluorescence imaging)?
Answer: only slightly localized in the lysosome

Question: And the “Cellular uptake at 4 °C” value ([2]; 4 °C, 1 h)?
Answer: hardly exhibit any fluorescence

Question: What about the unordered structures content [3] of the same compound?
Answer: 28%

Question: What about the α-helix content [3] of the same compound?
Answer: 36%

Question: And the β-sheet content [3]?
Answer: 13%

Question: And the β-turns content [3]?
Answer: 23%

Question: What about the “γH2AX foci formation (DNA damage)” value [4] of the same compound?
Answer: leads to γH2AX foci formation

Question: And the “Interaction with RNA” value [5]?
Answer: form precipitates that resist ribonuclease

Question: What about the Nucleolus targeting [6] of the same compound?
Answer: able to target nucleoli

Question: What about the Nucleolus targeting [7] of the same compound?
Answer: able to target nucleoli

Question: What about the Nucleolus targeting [8] of the same compound?
Answer: able to target nucleoli

Question: What about the “Effect on cells at low concentration” value [9] of the same compound?
Answer: innocuous to the cells
